# What was measured:
# [1] = test system: Human immunodeficiency virus 1; test: HIV1-latency reversing activity in human ACH-2 cell line incubated for 48 hrs; format: functional, organism-based; conditions: Human immunodeficiency virus 1, ACH-2, 48 h
# [2] = test system: Human immunodeficiency virus 1; test: HIV1-latency reversing activity in human J-Lat 10.6 cells assessed as change in GFP expression incubated for 24 hrs by flow cytometric analysis; format: functional, organism-based; conditions: Human immunodeficiency virus 1, J-Lat 10.6, 24 h
# Outline: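 Cells seeded at 2 × 10^5 per well and exposed to a range of compound concentrations for 24 h; 10 nM PMA served as reference. GFP-positive cells counted by flow cytometry. Means ± SD from at least two independent experiments.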
# [3] = Stability of the compound assessed as porcine liver esterase-mediated hydrolysis measured after 1 to 24 hrs by HPLC analysis; format: ADME, Sus scrofa; conditions: pig, isolated protein; time 1-24 hrs
# Outline: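 Compounds taken from 100 mM DMSO stock to 1 mM final in 50 mM HEPES pH 7.2 with 0.01 U PLE, then held at 37 °C. Aliquots sampled at 1, 3, 6 and 24 h and quenched into equal volume MeCN/0.1% TFA. C18 reversed-phase HPLC with 0–95% MeCN gradient over 40 min, UV detection at 245 nm. Residual peak area normalized to 0 h.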
# [4] = target: Protein kinase C delta type (Homo sapiens, UniProt Q05655); test: Binding affinity to PKCdelta C1B domain (231 to 281 residues) (unknown origin) by 6-methoxynaphthalene DAG lactone probe based fluorescence quenching assay
# Protein kinase C delta type, sequence (Q05655 whole entry, the tested form may be a part): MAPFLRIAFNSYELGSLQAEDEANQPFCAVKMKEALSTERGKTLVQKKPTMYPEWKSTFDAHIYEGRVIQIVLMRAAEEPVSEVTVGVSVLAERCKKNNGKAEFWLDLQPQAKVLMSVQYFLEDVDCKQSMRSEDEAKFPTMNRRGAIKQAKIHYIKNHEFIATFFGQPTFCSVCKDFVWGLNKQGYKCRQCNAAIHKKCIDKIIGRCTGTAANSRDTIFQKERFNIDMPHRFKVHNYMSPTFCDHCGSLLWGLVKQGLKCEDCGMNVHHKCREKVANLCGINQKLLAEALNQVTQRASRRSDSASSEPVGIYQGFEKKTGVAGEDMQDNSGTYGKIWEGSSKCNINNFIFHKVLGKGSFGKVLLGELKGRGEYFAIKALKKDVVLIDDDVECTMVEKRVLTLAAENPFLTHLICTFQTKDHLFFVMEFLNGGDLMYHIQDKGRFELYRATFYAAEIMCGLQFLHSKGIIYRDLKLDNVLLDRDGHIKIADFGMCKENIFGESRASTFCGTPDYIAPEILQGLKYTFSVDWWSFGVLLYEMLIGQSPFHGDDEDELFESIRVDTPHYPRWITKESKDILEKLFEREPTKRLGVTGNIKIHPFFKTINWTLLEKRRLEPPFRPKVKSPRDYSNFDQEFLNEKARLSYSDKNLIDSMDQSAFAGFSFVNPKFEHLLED
# [5] = Cytotoxicity against human Jurkat cells assessed as reduction in cell viability incubated for 24 hrs by Ghost dye 780 staining based flow cytometric analysis; format: toxicity
# [6] = test system: Human immunodeficiency virus 1; test: HIV1-latency reversing activity in human U1 cells incubated for 2 days; format: functional, organism-based; conditions: Human immunodeficiency virus 1, U1, 48 h
SMILES,EC50 [2] [µM],CC50 at 24 h [5] [µM],also measured
CCCCCCCCCCc1ccc2c(c1)N(C)[C@@H](C(C)C)C(=O)N[C@H](CO)C2,,,EC50 [1]: 0.025 µM
CCCCCCCCCC(=O)OCC1(CO)CC(=C(C)C)C(=O)O1 (centres undefined),> 10,> 10,Stability [3]: Unstable; IC50 ([4]; read-out: IC50): 2.2 µM
CC(C)=C1CC(CO)(COC(=O)C2CCC(C)CC2)OC1=O (centres undefined),> 10,,
CCCCCCC(CCCCCC)C(=O)OCC1(CO)CC(=C(C)C)C(=O)O1 (centres undefined),0.22,> 10,Stability [3]: Stable; IC50 ([4]; read-out: IC50): 0.69 µM
CC(C)=C1CC(CO)(COC(=O)C(C)(C)C)OC1=O (centres undefined),> 10,> 10,Stability [3]: Stable; IC50 ([4]; read-out: IC50): > 10 µM
CCCCCCCC(CCCCCCC)C(=O)OCC1(CO)CC(=C(C)C)C(=O)O1 (centres undefined),0.38,> 10,
CC(C)=C1CC(CO)(COC(=O)C(C)C)OC1=O (centres undefined),> 10,,
CCCCCC(CCCCC)C(=O)OCC1(CO)CC(=C(C)C)C(=O)O1 (centres undefined),0.43,> 10,
C=C(C)[C@]12C[C@@H](COC(=O)c3ccccc3)[C@@]34O[C@@]5(O[C@@H]1[C@@H]3[C@@H]1O[C@]1(CO)[C@@H](O)[C@@]1(O)[C@H]4[C@H]([C@H](C)[C@@H]1OC(=O)c1ccccc1)[C@H](C)CCCCCC[C@H]5O)O2,,,EC50 [6]: 18 pM
CC(C)=C1CC(CO)(COC(=O)c2ccc3ccccc3c2)OC1=O (centres undefined),> 10,,
CC(C)=C1CC(CO)(COC(=O)C2CCCCC2)OC1=O (centres undefined),> 10,,
CCCC(CCC)C(=O)OCC1(CO)CC(=C(C)C)C(=O)O1 (centres undefined),2,> 10,Stability [3]: Stable
CCCCC(=O)OCC1(CO)CC(=C(C)C)C(=O)O1 (centres undefined),> 10,,
CCC(CC)C(=O)OCC1(CO)CC(=C(C)C)C(=O)O1 (centres undefined),> 10,,
CCCCC(CCCC)C(=O)OCC1(CO)CC(=C(C)C)C(=O)O1 (centres undefined),0.82,> 10,
CC(=O)OCC1(CO)CC(=C(C)C)C(=O)O1 (centres undefined),> 10,> 10,IC50 [4]: Not Active
CC(C)=C1CC(CO)(COC(=O)c2ccccc2)OC1=O (centres undefined),> 10,,
CCCCCCCCC(CCCCCCCC)C(=O)OCC1(CO)CC(=C(C)C)C(=O)O1 (centres undefined),0.34,> 10,
CCCCCCCCCC(CCCCCCCCC)C(=O)OCC1(CO)CC(=C(C)C)C(=O)O1 (centres undefined),0.31,> 10,IC50 ([4]; read-out: IC50): 0.56 µM
CC(=O)O[C@@]12C[C@@H](C)[C@@]3(O)[C@@H](C=C(CO)C[C@]4(O)C(=O)C(C)=C[C@@H]34)[C@@H]1C2(C)C [PROSTRATIN],,> 10,

# From ChEMBL document CHEMBL5390200, “Synthesis and evaluation of DAG-lactone derivatives with HIV-1 latency reversing activity” (Eur J Med Chem, 2023)
